# This is one part of a sample in which hits are shown more often than they occur.
# GASC1 inh: inhibitors of human demethylase GASC-1 KDM4C. Q9H3R0. GST-KDM4C 2-372, H3K9me3 peptide, LANCE TR-FRET. inhibition, % at 12.5 µM. 96,000 compounds, 0.15% hits. AID 720574;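 active = mean replicate inhibition above about 25%, with at least 55% of replicates also reaching it, limit read from the data, passing the limit was not always enough; inconclusive = only one of those two conditions met; inactive = neither condition met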
#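 Compound: one test concentration per compound; Material: GST-GASC-1 enzyme fragment 2-372; Amount: GASC-1 enzyme at 10 nM final in reaction; Also added: H3K9me3 peptide substrate, Fe(II), 2-oxoglutarate; Technique: LANCE TR-FRET; Times: 30 min demethylation and 1 h detection at room temperature.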
# IDH1 mut inh: IDH1 R132H (human) inhibition; IDH1 R132H reductase, diaphorase/resazurin fluorescence, 60 min; O75874; 70,000 compounds, 0.18% hits; inhibition, % at 10 µM; in the data active = inhibition above about 34%; inconclusive = no clear call, values can overlap the other calls; inactive = below about 11%;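 also: 0% = DMSO and 100% = no enzyme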
# Target sequence (O75874 whole entry R132H): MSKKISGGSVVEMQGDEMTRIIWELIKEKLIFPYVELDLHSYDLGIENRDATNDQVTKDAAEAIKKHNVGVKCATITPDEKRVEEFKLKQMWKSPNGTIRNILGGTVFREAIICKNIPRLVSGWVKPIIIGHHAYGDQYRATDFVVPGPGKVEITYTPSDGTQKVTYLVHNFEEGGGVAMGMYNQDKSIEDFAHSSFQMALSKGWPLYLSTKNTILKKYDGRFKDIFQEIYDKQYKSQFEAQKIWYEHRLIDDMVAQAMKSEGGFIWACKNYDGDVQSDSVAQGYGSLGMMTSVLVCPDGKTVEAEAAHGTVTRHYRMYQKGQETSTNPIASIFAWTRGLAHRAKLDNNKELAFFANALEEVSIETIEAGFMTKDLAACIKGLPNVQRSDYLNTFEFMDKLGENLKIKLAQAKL
# T cruzi growth-1: blocks T. cruzi growth in NIH3T3 culture; T. cruzi beta-gal in NIH3T3, GalScreen luminescence, 90 h; inhibition, % at 8.34 µM; 77,000 compounds, 5.9% hits; AID 624255;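 active = mean inhibition above about 93%, with at least 55% of replicates each passing it, limit read from the data, passing the limit was not always enough; inconclusive = only one of those two conditions holds; inactive = neither condition holds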
# T cruzi growth-2: blocks T. cruzi growth in NIH3T3 host cells. shares compounds with T cruzi growth-1. T. cruzi beta-gal in NIH3T3, GalScreen luminescence, 90 h. inhibition, % at 8.35 µM. 5,600 compounds, 72% hits. AID 651739;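 active = mean replicate inhibition above about 95% and at least 55% of replicates individually reaching it, limit read from the data; inconclusive = only one of the two criteria is met; inactive = neither criterion is met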
# T cruzi growth-3: inhibitors of T. cruzi proliferation | shares compounds with T cruzi growth-1 | T. cruzi beta-gal in NIH3T3, GalScreen luminescence, 90 h | 5,600 compounds, 21% hits | inhibition, % at 2.09 µM | AID 651740;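 active = mean inhibition above about 95%, with at least 55% of replicates also reaching it, limit read from the data; inconclusive = meets just one of the two conditions; inactive = meets neither condition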;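 also: plate controls were neutral control median for no effect and positive control median for full effect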
# NIH3T3 tox: NIH/3T3 (mouse) viability loss | cytotoxicity (signal decrease), % at 8.35 µM | 5,600 compounds, 14% hits | shares compounds with T cruzi growth-1 | NIH/3T3 viability, CellTiter-Glo ATP luminescence, 90 h;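 active = mean signal decrease across replicates above about 35% based on untreated-well scatter, with enough replicates individually passing, limit read from the data; inconclusive = no rule stated though some were filed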;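 also: 0% = median of neutral control wells and 100% = median of positive control wells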
# NIH3T3 tox 2: cytotoxicity in mouse NIH/3T3 fibroblasts. NIH/3T3 viability, CellTiter-Glo ATP luminescence, 90 h. 5,600 compounds, 56% hits. inhibition, % at 24.9 µM. shares compounds with T cruzi growth-1;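 active = mean loss of cell viability signal at or above a set limit, and enough replicates individually reaching it; inconclusive = meets only the mean limit or only the replicate share; inactive = meets neither condition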;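 also: 0% = median of neutral control wells and 100% = median of positive control wells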
# Active calls of the source: *; ? = inconclusive; nt = no result shown.
SMILES,GASC1 inh,IDH1 mut inh,T cruzi growth-1,T cruzi growth-2,T cruzi growth-3,NIH3T3 tox,NIH3T3 tox 2
C[C@H]1CN([C@@H](C)CO)S(=O)(=O)c2ccc(C#Cc3ccccc3)cc2O[C@@H]1CN(C)S(=O)(=O)c1ccccc1F,-1,0,125*,98*,103*,-17,29*
CC1(C)Cc2nc3nc(SCC(=O)c4ccc(Br)cc4)n(-c4ccccc4)c(=O)c3cc2CO1,nt,0,nt,nt,nt,nt,nt
Cc1ccc(-n2c(C)nnc2SCC(=O)Nc2ccc(Cl)c(C(F)(F)F)c2)cc1,nt,1,nt,nt,nt,nt,nt
CN(C)C(=O)c1ccc(-c2ccc3c(c2)[C@H]2[C@H](CCN2C(=O)Cc2ccccn2)[C@@H](CO)N3C)cc1,2,nt,?,106*,46,-5,-8
O=S(=O)(Cc1ccccc1)N1CCCCN2[C@H](CO)[C@H](c3ccc(-c4ccc(F)cc4)cc3)[C@H]2C1,-1,nt,?,94,102*,64*,104*
C[C@@H]1CCCCO[C@H](CN(C)S(=O)(=O)c2ccc(Cl)cc2)[C@@H](C)CN([C@@H](C)CO)C(=O)c2cc(NS(=O)(=O)c3cccs3)ccc2O1,-1,-3,110*,113*,70,7,3
Cc1cccc(-c2ccc([C@H]3[C@H]4CN(S(=O)(=O)c5ccccc5C)CCCCN4[C@H]3CO)cc2)c1,-1,nt,103*,106*,92,2,38*
C[C@H](CO)N1C[C@H](C)[C@@H](CN(C)C(=O)Nc2ccc(C(F)(F)F)cc2)OCCCC[C@H](C)Oc2ccc(NC(=O)Nc3ccc(C(F)(F)F)cc3)cc2C1=O,-1,nt,112*,112*,109*,-8,1
COc1ccc(C#Cc2ccc([C@H]3[C@H](CO)N4CCCCN(C(=O)Nc5ccc(F)cc5)C[C@@H]34)cc2)cc1,-5,nt,63,nt,nt,nt,nt
CN(C)C(=O)c1ccc(-c2ccc([C@@H]3[C@@H](CO)N(C(=O)C4CC4)[C@H]3C#N)cc2)cc1,0,nt,67,nt,nt,nt,nt
O=S(=O)(N[C@@H]1CC[C@@H](CCn2cc(-c3cccc(F)c3)nn2)O[C@H]1CO)c1ccc(Cl)cc1,-4,0,54,nt,nt,nt,nt
Cc1cc(C)nc(NC(=O)COc2ccc([N+](=O)[O-])cc2)n1,nt,0,nt,nt,nt,nt,nt
C[C@H]1CN([C@@H](C)CO)C(=O)c2cc(C#CCc3ccccc3)cnc2O[C@@H]1CN(C)CC1CCCC1,1,0,109*,103*,?,19,103*
COc1ccc(C#Cc2ccc3c(c2)[C@@H]2[C@@H](CCN2C(=O)c2ccncc2)[C@@H](CO)N3)cc1,1,nt,122*,105*,57,-18,13
C[C@@H]1CN([C@@H](C)CO)C(=O)c2ccccc2-c2ccccc2CO[C@@H]1CN(C)C(=O)Nc1ccnc(N2CCOCC2)c1,7,-1,106*,107*,88,-1,28*
COc1cc2c(cc1O)C1Cc3ccc(O)c(OC)c3CN1CC2 (stereo unspecified),nt,-3,nt,nt,nt,nt,nt
FC(F)(F)c1ccc(C2=NCCc3sccc32)cc1,nt,-1,nt,nt,nt,nt,nt
O=C(COc1ccc2oc3c(c2c1)CCCC3)NCCN1CCOCC1,nt,1,nt,nt,nt,nt,nt
CC(C)CC#Cc1ccc2c(c1)O[C@H](CN(C)C(=O)Cc1ccncc1)[C@H](C)CN([C@@H](C)CO)S2(=O)=O,-1,0,101*,101*,53,-2,5
C[C@@H]1CCCCO[C@H](CN(C)C(=O)Nc2ccc(C(F)(F)F)cc2)[C@@H](C)CN([C@@H](C)CO)C(=O)c2cc(NS(=O)(=O)c3ccccc3)ccc2O1,0,nt,86,nt,nt,nt,nt
O=C(CSc1nnc(-c2ccco2)o1)c1ccc(Oc2ccccc2)cc1,nt,0,nt,nt,nt,nt,nt
OC(COc1ccc2ccccc2c1Br)Cn1cnc2ccccc21 (stereo unspecified),nt,0,nt,nt,nt,nt,nt
Cc1cc(C)c(NC(=O)CN(c2ccc(F)cc2)S(C)(=O)=O)c(C)c1,nt,1,nt,nt,nt,nt,nt
C[C@H]1CN([C@@H](C)CO)C(=O)c2cc(C#Cc3cccc(F)c3)cnc2O[C@H]1CN(C)C(=O)C1CCC1,1,0,-227,nt,nt,nt,nt
Cc1nn(C)c(-c2n[nH]c(=S)n2-c2ccc(CC(=O)O)cc2)c1Br,nt,2,nt,nt,nt,nt,nt
SMILES,GASC1 inh,IDH1 mut inh,T cruzi growth-1,T cruzi growth-2,T cruzi growth-3,NIH3T3 tox,NIH3T3 tox 2
O=C1CC(c2cccs2)Cc2nc(NCCN3CCOCC3)ncc21 (stereo unspecified),nt,0,nt,nt,nt,nt,nt
COc1ccccc1NC(=O)N1CCCCN2[C@H](C1)[C@H](c1ccc(-c3cccc(C#N)c3)cc1)[C@@H]2CO,-3,nt,82,nt,nt,nt,nt
C[C@H](CO)N1C[C@H](C)[C@@H](CN(C)S(=O)(=O)c2ccccc2)Oc2ncc(C#CC3CCCCC3)cc2C1=O,-1,1,107*,106*,93,21,85*
CC(C)NC(=O)N(C)C[C@H]1Oc2cc(C#Cc3cccc(F)c3)ccc2S(=O)(=O)N([C@@H](C)CO)C[C@H]1C,-1,-1,100,nt,nt,nt,nt
C[C@H](CO)N1C[C@H](C)[C@@H](CN(C)C(=O)Nc2cccc3ccccc23)OCCCC[C@H](C)Oc2ccc(NS(=O)(=O)c3ccccc3)cc2C1=O,-2,nt,nt,nt,nt,nt,nt
COc1ccc(C#Cc2ccc([C@H]3[C@H]4CN(C(=O)Nc5ccccc5F)CCCCN4[C@H]3CO)cc2)cc1,-3,nt,120*,106*,60,29,33*
C[C@@H]1CN([C@@H](C)CO)S(=O)(=O)c2ccc(C3=CCCC3)cc2O[C@@H]1CN(C)C(=O)C1CCOCC1,0,nt,65,nt,nt,nt,nt
C[C@H]1CN([C@@H](C)CO)C(=O)Cc2cc(NC(=O)Cc3cn(C)c4ccccc34)ccc2O[C@H]1CN(C)Cc1ccc(C(=O)Nc2ccccc2N)cc1,-2,nt,102*,96*,57,24,63*
